A selection: hits, their analogues and other compounds. The true share with any hit is near 1.7%.
ARNT-TACC3 inh = ARNT/TACC3 interaction disruption | Q9Y6A5 | AlphaScreen His-ARNT PAS-B/GST-TACC3 binding, luminescence; TACC3 fragment carries E629A point mutation | inhibition, % at 9.99 µM | actives 0.66% (n = 390,000);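 active = mean inhibition of replicates at least 50% and at least half of replicates each reaching 50%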
PGC1a acetyl inh = PGC1a acetylation modulation, inhibitor mode; U2OS PGC1a acetylation, AlphaScreen anti-acetyl-lysine; with virally co-expressed GCN5 acetyltransferase; inhibition, % at 15.6 µM; actives 0.17% (n = 350,000);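 active = every replicate shows inhibition of at least 40%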
miR122 inh = inhibitors of miR-122 in Huh7 cells; Huh7 miR-122 Renilla luciferase sensor, 48 h; neutral wells = 0, positive control = 100; activation (reporter increase), % at 12.5 µM; actives 0.3% (n = 340,000);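 active = mean replicate activation score at least 90 and every replicate individually at or above 90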;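 note: higher luciferase means less miR-122 activity so hits act as miR-122 inhibitors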
CAL PDZ FP-1 = human CAL PDZ-peptide interaction inhibition | Q9HD26 | purified CAL PDZ, TMR-peptide fluorescence polarization, 1 h | inhibition, % at 20 µM | actives 0.02% (n = 330,000) | AID 504414;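 active = highest replicate inhibition of at least 40%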
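Assay system – tagged CAL PDZ protein CerCALP, purified · Timing – 1 h at RT · Compound – single point, 20 µM · Measured by – fluorescence polarization from S- and P-plane intensities, G-factor corrected · Evaluation – inhibition from polarization loss · Probe or stimulus – TMR reporter peptide T*-PRC34 · Buffer or medium – pH 7.4 phosphate-saline buffer, reducing agent, detergent, IgG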
CFTR F508del cor = CFTR F508del correction in bronchial cells | CFBE cells, YFP halide quenching; stimulated with forskolin plus potentiator P3; % fluorescence drop versus neutral controls | activity (quench increase), % at 7.58 µM | actives 0.36% (n = 350,000);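 active = mean added fluorescence quench of at least 8% versus neutral control, with both replicates also reaching 8%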;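 note: cells transiently co-express mutant CFTR-F508del with the halide-sensitive YFP; corrector assay measuring rescue of mutant channel to the surface after 24 h compound exposure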
CAL PDZ FP-2 = inhibitors of human CAL PDZ peptide binding; AID 602252; purified CAL PDZ, TMR-peptide fluorescence polarization, 1 h; inhibition, % at 24.9 µM; Q9HD26; actives 0.92% (n = 300,000);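 active = mean inhibition of at least 30% with at least half of replicates also reaching 30%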
Hits are given with their value; . = inactive; / = no result shown; ! = repeats disagree.

SMILES	ARNT-TACC3 inh	PGC1a acetyl inh	miR122 inh	CAL PDZ FP-1	CFTR F508del cor	CAL PDZ FP-2
CCS(=O)(=O)c1ccc(O)c(NC(=O)COc2ccc(Br)cc2)c1	.	97	.	.	.	.
CC/C(=N\NC(=O)c1ccncc1)C12CC3CC(CC(C3)C1)C2	.	.	.	.	/	.
CN1CCN(C(=O)C[C@@H]2C=C[C@@H](NC(=O)Cc3ccccn3)[C@@H](CO)O2)CC1	.	.	.	/	.	/
COc1cc(C(=O)Nc2ccc(C)cc2)c2ccccc2n1	.	.	.	.	11	.
O=C(N/N=C/c1ccco1)c1ccccn1	67	.	.	.	/	.
Cc1noc(C)c1NC(=O)N(C)C[C@H]1OCCCC[C@@H](C)Oc2ccc(NC(=O)CCC(F)(F)F)cc2C(=O)N([C@@H](C)CO)C[C@@H]1C	.	.	.	/	.	/
O=C(CSC1=NCCN1)Nc1cccc([N+](=O)[O-])c1	.	.	.	/	10	.
COc1ccc(CNC(=O)CN2C(=O)CSc3ccc(S(=O)(=O)N4CCOCC4)cc32)c(OC)c1	.	.	.	.	.	.
Cc1csc(SC(C)C(=O)NCc2ccc3c(c2)OCO3)n1 (stereo unspecified)	.	.	.	.	.	64.0
CCC(=O)Nc1nc(C)c(-c2csc(Nc3cccc(C(=O)O)c3)n2)s1	.	.	.	.	.	.
CC1Cc2cc(S(=O)(=O)NCCc3ccccc3)ccc2N1C(=O)C1CC1 (stereo unspecified)	.	.	132.0	.	.	.
CN1CCN(C(=O)C[C@@H]2CC[C@H]3[C@@H](COC[C@H](O)CN3Cc3cccc(F)c3)O2)CC1	.	.	.	/	.	/
CCOc1cc(/C=C2\C(=O)N(c3ccc(C(N)=O)cc3)N=C2C)ccc1OC(=O)c1cccs1	14	.	.	.	/	.
COc1ccccc1CC(=O)NCc1nn(-c2ccccc2)nc1C	.	/	/	.	.	65
O=C(Nc1ccc(S(=O)(=O)Nc2ncccn2)cc1)c1nn(Cc2ccccc2)c(=O)c2ccccc12	.	.	.	.	.	.
Cc1noc(C)c1NC(=O)Nc1ccc2c(c1)CC(=O)N([C@H](C)CO)C[C@H](C)[C@H](CN(C)C(=O)Nc1ccc(C(F)(F)F)cc1)O2	.	.	.	/	.	/
COC(=O)c1ccc(NC(=O)c2sc3nc(-c4ccccc4)cn3c2C)cc1	.	.	.	.	/	/
CC(C)=CC(=O)OCC(=O)Nc1cc([N+](=O)[O-])ccc1F	.	/	/	.	/	.
CCN(CC)S(=O)(=O)c1ccc(NC(=O)C2CC(=O)N(c3ccc4c(c3)OCCO4)C2)cc1 (stereo unspecified)	.	/	/	.	15	.
Oc1c(Cl)cc(Cl)cc1C=Nc1ccc(N2CCOCC2)cc1	.	.	.	.	.	.
C[C@@H]1CN([C@H](C)CO)C(=O)c2cc(NC(=O)CCN3CCOCC3)ccc2O[C@@H]1CN(C)C(=O)Nc1ccc2c(c1)OCO2	.	.	.	/	.	/
CCOC(=O)C1(CCOc2ccccc2)CCN(Cc2cnc(SC)nc2)CC1	.	.	.	.	.	46
C[C@H](CO)N1C[C@H](C)[C@@H](CN(C)Cc2ccc(-c3ccccc3)cc2)Oc2c(NC(=O)NC3CCCCC3)cccc2C1=O	.	.	.	/	.	/
Cc1cc(C)cc(OCC(=O)NNC(=O)c2ccccn2)c1	68.1	.	.	.	.	/
Cn1c(CNC(=O)CCNC(=O)c2cccc(Cl)c2)cc(=O)n(C)c1=O	.	.	.	.	.	43
SMILES	ARNT-TACC3 inh	PGC1a acetyl inh	miR122 inh	CAL PDZ FP-1	CFTR F508del cor	CAL PDZ FP-2
C[C@@H]1CN([C@@H](C)CO)C(=O)c2cc(NC(=O)CCC(F)(F)F)ccc2O[C@@H]1CN(C)C	.	.	.	/	.	/
CCOc1ccc(NC(=O)CN2CCN(CC(=O)Nc3ccccc3OC)CC2)cc1	.	.	.	/	.	123
Cc1ccc(NC(=O)COc2ccc(Br)cc2CO)cc1	.	.	284	.	/	/
Cc1cc(C)cc(NS(=O)(=O)c2ccc3oc(=O)ccc3c2)c1	.	.	105.1	.	/	.
COc1ccc(OC)c(C2C3=C(COC3=O)Nc3cc4c(cc32)OCO4)c1 (stereo unspecified)	.	.	139.5	.	/	/
COC(=O)C(CC(=O)c1ccc(C)cc1)n1nc(C)cc1C (stereo unspecified)	.	/	.	.	.	128.7
Cc1ccccc1S(=O)(=O)N1C[C@@H](O)COC[C@@H]2O[C@H](CC(=O)O)CC[C@H]21	.	.	.	/	.	/
C[C@@H]1CN([C@@H](C)CO)C(=O)c2cc(-c3ccccc3)cnc2O[C@H]1CN(C)C(=O)Cc1cccnc1	.	.	.	/	.	/
NNC(=O)c1[nH]c2ccc(Br)cc2c1-c1ccccc1	.	/	/	.	.	.
COc1ccccc1/C=N/NC(=O)c1[nH]c(C)c(C(=O)N/N=C/c2ccccc2OC)c1C	.	/	/	.	.	.
Clc1c2c(nc3ccccc13)CCC2	.	.	.	.	.	.
O=C(COC(=O)c1cccc(-n2cnnn2)c1)Nc1c(Cl)cccc1C(F)(F)F	.	.	.	.	.	61.9
COc1ccc(/C=N/NC(=O)c2cc[n+]([O-])cc2)cc1OC	.	/	.	.	/	.
Cc1noc(C)c1NC(=O)Nc1cccc2c1O[C@@H](CN(C)Cc1ccc(Cl)c(Cl)c1)[C@H](C)CN([C@H](C)CO)C2=O	.	.	.	/	.	/
C[C@H](CO)N1C[C@H](C)[C@@H](CN(C)Cc2ccc3c(c2)OCO3)Oc2ccc(NC(=O)NC3CCCCC3)cc2C1=O	.	.	.	/	.	/
O=C(CN1C(=O)C2CC=CCC2C1=O)Nc1nc2ccccc2[nH]1 (stereo unspecified)	.	.	.	/	/	47
COc1ccc(NC(=O)N(C)C[C@@H]2Oc3cc(C#CCC(C)C)ccc3S(=O)(=O)N([C@@H](C)CO)C[C@@H]2C)cc1	.	.	.	/	.	/
COCc1cc(CN2CCCC2)c(O)c2ncccc12	60	.	.	.	/	.
CCOc1cc(S(=O)(=O)Nc2cc(C)cc(C)c2)ccc1Cl	.	.	118.2	.	/	/
O=C(/C=C/c1ccco1)Nc1nc(-c2ccccc2)cs1	.	/	.	.	.	.
Cc1cc(C)cc(NC(=O)CSc2nc(=O)n(CCN3CCOCC3)c3c2CCCC3)c1	.	/	/	.	.	52
NS(=O)(=O)c1ccc(CNc2ccc3ccccc3n2)cc1	.	/	.	.	8.7	.
CC(C)c1nc2oc3c(NCC4CCCO4)ncnc3c2c2c1COC(C)(C)C2 (stereo unspecified)	.	/	194.2	.	/	.
COCCNC(=S)N/N=C/c1ccccc1C(=O)O	.	.	.	.	/	.
CO[C@H]1CN(C)C(=O)c2cc(NS(C)(=O)=O)ccc2OC[C@H](C)N(Cc2ccccn2)C[C@@H]1C	/	.	.	/	.	/
